Reference: ChEMBL document CHEMBL4689842, “EUbOPEN Chemogenomics Library wave 1” (2021)

Test system: HEK-293T
Assay: Multiplex assay against HEK293T;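 as to Population Tubulin-Different-Phenotype (%): share of the cells with healthy nuclei that show this phenotype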
Type: toxicity, cell-based
Settings: human
In short: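 Phenotypes for tubulin, mitochondrial mass and membrane permeability are expressed as per cents of healthy-nucleus cells. Cells were stained live at seeding with Hoechst33342, BioTracker Green Microtubule Cytoskeleton Dye, MitoTracker Red and Annexin V Alexa Fluor 680, then imaged after compound addition on a CQ1 microscope at 37°C and 5% CO2. Machine-learning gating in CellPathfinder separated Hoechst high-intensity objects from normal cells, divided normal cells by nuclear state (healthy, pyknosed, fragmented) and divided pyknosed cells into mitotic or apoptotic.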

[1] = 12 h, 1 µM, compound concentration 1 uM, replicate 1
[2] = 12 h, 1 µM, compound concentration 1 uM, replicate 2
[3] = 12 h, 10 µM, compound concentration 10 uM, replicate 1
[4] = 12 h, 10 µM, compound concentration 10 uM, replicate 2
[5] = 24 h, 1 µM, compound concentration 1 uM, replicate 1
[6] = 24 h, 1 µM, compound concentration 1 uM, replicate 2
[7] = 24 h, 10 µM, compound concentration 10 uM, replicate 1
[8] = 24 h, 10 µM, compound concentration 10 uM, replicate 2
[9] = 48 h, 1 µM, compound concentration 1 uM, replicate 1
[10] = 48 h, 1 µM, compound concentration 1 uM, replicate 2
[11] = 48 h, 10 µM, compound concentration 10 uM, replicate 1
[12] = 48 h, 10 µM, compound concentration 10 uM, replicate 2

c1cn2cc(-c3ccc4cn[nH]c4c3)nc(Nc3ccc(N4CCOCC4)cc3)c2n1 [ENTOSPLETINIB]
Population Apoptotic (%) [1]: 54%
Population Fragmented Nuclei (%) [1]: 8%
Population Healthy Nuclei (%) [1]: 40%
Population Hoechst High Intensity Objects (%) [1]: 16%
Population Membrane Permeable-Phenotype (%) [1]: 0%
Population Mitochondria Different-Phenotype (%) [1]: 95%
Population Mitotic Cells (%) [1]: 45%
Population Normal (%) [1]: 83%
Population Pyknosed Nuclei (%) [1]: 50%
Population Tubulin-Different-Phenotype (%) [1]: 74%
Total Cell Count [1]: 207
Population Apoptotic (%) [2]: 22%
Population Fragmented Nuclei (%) [2]: 2%
Population Healthy Nuclei (%) [2]: 36%
Population Hoechst High Intensity Objects (%) [2]: 4%
Population Membrane Permeable-Phenotype (%) [2]: 10%
Population Mitochondria Different-Phenotype (%) [2]: 57%
Population Mitotic Cells (%) [2]: 77%
Population Normal (%) [2]: 95%
Population Pyknosed Nuclei (%) [2]: 60%
Population Tubulin-Different-Phenotype (%) [2]: 57%
Total Cell Count [2]: 197
Population Apoptotic (%) [3]: 41%
Population Fragmented Nuclei (%) [3]: 77%
Population Healthy Nuclei (%) [3]: 6%
Population Hoechst High Intensity Objects (%) [3]: 27%
Population Membrane Permeable-Phenotype (%) [3]: 8%
Population Mitochondria Different-Phenotype (%) [3]: 89%
Population Mitotic Cells (%) [3]: 58%
Population Normal (%) [3]: 72%
Population Pyknosed Nuclei (%) [3]: 16%
Population Tubulin-Different-Phenotype (%) [3]: 81%
Total Cell Count [3]: 1068
Population Apoptotic (%) [4]: 35%
Population Fragmented Nuclei (%) [4]: 52%
Population Healthy Nuclei (%) [4]: 8%
Population Hoechst High Intensity Objects (%) [4]: 22%
Population Membrane Permeable-Phenotype (%) [4]: 7%
Population Mitochondria Different-Phenotype (%) [4]: 85%
Population Mitotic Cells (%) [4]: 64%
Population Normal (%) [4]: 77%
Population Pyknosed Nuclei (%) [4]: 38%
Population Tubulin-Different-Phenotype (%) [4]: 85%
Total Cell Count [4]: 431
Population Apoptotic (%) [5]: 43%
Population Fragmented Nuclei (%) [5]: 6%
Population Healthy Nuclei (%) [5]: 52%
Population Hoechst High Intensity Objects (%) [5]: 15%
Population Membrane Permeable-Phenotype (%) [5]: 6%
Population Mitochondria Different-Phenotype (%) [5]: 93%
Population Mitotic Cells (%) [5]: 56%
Population Normal (%) [5]: 84%
Population Pyknosed Nuclei (%) [5]: 41%
Population Tubulin-Different-Phenotype (%) [5]: 72%
Total Cell Count [5]: 227
Population Apoptotic (%) [6]: 24%
Population Fragmented Nuclei (%) [6]: 4%
Population Healthy Nuclei (%) [6]: 60%
Population Hoechst High Intensity Objects (%) [6]: 2%
Population Membrane Permeable-Phenotype (%) [6]: 5%
Population Mitochondria Different-Phenotype (%) [6]: 48%
Population Mitotic Cells (%) [6]: 75%
Population Normal (%) [6]: 97%
Population Pyknosed Nuclei (%) [6]: 35%
Population Tubulin-Different-Phenotype (%) [6]: 61%
Total Cell Count [6]: 259
Population Apoptotic (%) [7]: 33%
Population Fragmented Nuclei (%) [7]: 75%
Population Healthy Nuclei (%) [7]: 8%
Population Hoechst High Intensity Objects (%) [7]: 28%
Population Membrane Permeable-Phenotype (%) [7]: 11%
Population Mitochondria Different-Phenotype (%) [7]: 85%
Population Mitotic Cells (%) [7]: 66%
Population Normal (%) [7]: 71%
Population Pyknosed Nuclei (%) [7]: 15%
Population Tubulin-Different-Phenotype (%) [7]: 75%
Total Cell Count [7]: 988
Population Apoptotic (%) [8]: 40%
Population Fragmented Nuclei (%) [8]: 51%
Population Healthy Nuclei (%) [8]: 12%
Population Hoechst High Intensity Objects (%) [8]: 20%
Population Membrane Permeable-Phenotype (%) [8]: 4%
Population Mitochondria Different-Phenotype (%) [8]: 88%
Population Mitotic Cells (%) [8]: 59%
Population Normal (%) [8]: 79%
Population Pyknosed Nuclei (%) [8]: 35%
Population Tubulin-Different-Phenotype (%) [8]: 93%
Total Cell Count [8]: 430
Population Apoptotic (%) [9]: 43%
Population Fragmented Nuclei (%) [9]: 10%
Population Healthy Nuclei (%) [9]: 71%
Population Hoechst High Intensity Objects (%) [9]: 7%
Population Membrane Permeable-Phenotype (%) [9]: 1%
Population Mitochondria Different-Phenotype (%) [9]: 56%
Population Mitotic Cells (%) [9]: 56%
Population Normal (%) [9]: 92%
Population Pyknosed Nuclei (%) [9]: 17%
Population Tubulin-Different-Phenotype (%) [9]: 45%
Total Cell Count [9]: 307
Population Apoptotic (%) [10]: 18%
Population Fragmented Nuclei (%) [10]: 6%
Population Healthy Nuclei (%) [10]: 74%
Population Hoechst High Intensity Objects (%) [10]: 2%
Population Membrane Permeable-Phenotype (%) [10]: 5%
Population Mitochondria Different-Phenotype (%) [10]: 21%
Population Mitotic Cells (%) [10]: 81%
Population Normal (%) [10]: 97%
Population Pyknosed Nuclei (%) [10]: 19%
Population Tubulin-Different-Phenotype (%) [10]: 55%
Total Cell Count [10]: 378
Population Apoptotic (%) [11]: 23%
Population Fragmented Nuclei (%) [11]: 64%
Population Healthy Nuclei (%) [11]: 18%
Population Hoechst High Intensity Objects (%) [11]: 25%
Population Membrane Permeable-Phenotype (%) [11]: 6%
Population Mitochondria Different-Phenotype (%) [11]: 43%
Population Mitotic Cells (%) [11]: 76%
Population Normal (%) [11]: 74%
Population Pyknosed Nuclei (%) [11]: 16%
Population Tubulin-Different-Phenotype (%) [11]: 57%
Total Cell Count [11]: 913
Population Apoptotic (%) [12]: 26%
Population Fragmented Nuclei (%) [12]: 47%
Population Healthy Nuclei (%) [12]: 25%
Population Hoechst High Intensity Objects (%) [12]: 20%
Population Membrane Permeable-Phenotype (%) [12]: 4%
Population Mitochondria Different-Phenotype (%) [12]: 71%
Population Mitotic Cells (%) [12]: 73%
Population Normal (%) [12]: 79%
Population Pyknosed Nuclei (%) [12]: 27%
Population Tubulin-Different-Phenotype (%) [12]: 93%
Total Cell Count [12]: 444
